For assay [1], the target named is Metabotropic glutamate receptor 5 (Rattus norvegicus) (UniProt P31424). As to the kind of experiment: Activity in agonist-induced phosphoinositide hydrolysis in CHO cells expressing mGluR5a.
Assay [2] concerns the target Metabotropic glutamate receptor 5 (Homo sapiens, UniProt P41594). As to the kind of experiment: Displacement of [3H]MPEP from cloned human mGluR5 transfected in HEK293-T cells. Format: cell-based. The method in brief:
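HEK293-T cells transiently transfected with cloned mGluR5 cDNA. Binding used 3.0 nM [3H]-MPEP with varying unlabeled ligand in 50 mM Tris-Cl, 0.9% NaCl, pH 7.4, incubated 90 min at 20 °C. Membranes were harvested on PEI-pretreated GF/C filters and counted by scintillation to obtain Ki.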

The target in assay [3] is Metabotropic glutamate receptor 5 (Rattus norvegicus, UniProt P31424). As to the kind of experiment: Displacement of [3H]MPEP from mGluR5 in rat brain membranes. Format: cell membranes.
The next assay is filed under the species Rattus norvegicus. In words: Ability to prevent reinstatement of cocaine-seeking behavior by environmental stimuli associated with cocaine availability in Wistar rat. It counts as functional, organism-based. A digest of the protocol: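 Adult male Wistar rats with jugular catheters trained to self-administer cocaine (0.25 mg/kg/infusion) under FR4 in daily 2 h sessions. Extinction continued until active-lever responding fell below 20% of baseline for 3 consecutive days. Cue-induced reinstatement was then tested 30 min after i.p. pretreatment with 5 or 10 mg/kg or vehicle (5% emulphor in saline). Active-lever responses were analysed by one-way ANOVA with Tukey tests.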

Calls of active or inactive are those of the source. No cut-off for these calls is given here. Where only a bound is given, the exact number is not on record here.

Metabotropic glutamate receptor 5 (Rattus norvegicus), sequence (P31424 whole entry, looked up): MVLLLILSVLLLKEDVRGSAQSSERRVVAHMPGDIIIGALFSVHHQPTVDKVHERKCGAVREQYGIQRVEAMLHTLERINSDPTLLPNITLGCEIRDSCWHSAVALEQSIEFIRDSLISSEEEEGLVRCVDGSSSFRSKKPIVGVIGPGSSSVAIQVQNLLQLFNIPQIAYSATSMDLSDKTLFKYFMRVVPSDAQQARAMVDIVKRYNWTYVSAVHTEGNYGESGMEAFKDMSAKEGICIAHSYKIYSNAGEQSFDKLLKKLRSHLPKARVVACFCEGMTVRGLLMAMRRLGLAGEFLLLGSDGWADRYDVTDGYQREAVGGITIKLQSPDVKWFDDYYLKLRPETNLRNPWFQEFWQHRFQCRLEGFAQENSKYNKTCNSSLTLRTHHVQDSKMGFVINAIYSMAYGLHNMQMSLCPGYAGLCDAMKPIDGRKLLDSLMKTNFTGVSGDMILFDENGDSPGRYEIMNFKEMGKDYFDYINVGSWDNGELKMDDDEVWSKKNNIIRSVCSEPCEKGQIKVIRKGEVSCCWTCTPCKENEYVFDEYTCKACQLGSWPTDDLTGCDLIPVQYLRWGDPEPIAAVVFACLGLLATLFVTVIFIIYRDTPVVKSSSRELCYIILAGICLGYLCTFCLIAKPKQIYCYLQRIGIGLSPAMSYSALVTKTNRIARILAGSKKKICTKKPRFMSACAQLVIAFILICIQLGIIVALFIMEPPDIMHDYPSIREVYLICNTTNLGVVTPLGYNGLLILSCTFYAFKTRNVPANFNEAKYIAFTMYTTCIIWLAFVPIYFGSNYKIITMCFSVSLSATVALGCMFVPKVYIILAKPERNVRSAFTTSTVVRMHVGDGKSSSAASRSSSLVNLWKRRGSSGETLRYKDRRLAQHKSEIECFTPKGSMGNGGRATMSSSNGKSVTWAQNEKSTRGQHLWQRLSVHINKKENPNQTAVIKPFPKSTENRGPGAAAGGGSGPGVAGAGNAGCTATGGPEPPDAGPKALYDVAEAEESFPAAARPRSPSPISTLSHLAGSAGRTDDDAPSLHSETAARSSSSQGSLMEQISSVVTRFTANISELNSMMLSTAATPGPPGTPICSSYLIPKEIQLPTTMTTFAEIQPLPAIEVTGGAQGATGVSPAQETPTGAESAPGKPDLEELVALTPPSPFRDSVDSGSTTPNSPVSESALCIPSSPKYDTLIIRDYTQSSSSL
Metabotropic glutamate receptor 5 (Homo sapiens, UniProt P41594), sequence (P41594 whole entry): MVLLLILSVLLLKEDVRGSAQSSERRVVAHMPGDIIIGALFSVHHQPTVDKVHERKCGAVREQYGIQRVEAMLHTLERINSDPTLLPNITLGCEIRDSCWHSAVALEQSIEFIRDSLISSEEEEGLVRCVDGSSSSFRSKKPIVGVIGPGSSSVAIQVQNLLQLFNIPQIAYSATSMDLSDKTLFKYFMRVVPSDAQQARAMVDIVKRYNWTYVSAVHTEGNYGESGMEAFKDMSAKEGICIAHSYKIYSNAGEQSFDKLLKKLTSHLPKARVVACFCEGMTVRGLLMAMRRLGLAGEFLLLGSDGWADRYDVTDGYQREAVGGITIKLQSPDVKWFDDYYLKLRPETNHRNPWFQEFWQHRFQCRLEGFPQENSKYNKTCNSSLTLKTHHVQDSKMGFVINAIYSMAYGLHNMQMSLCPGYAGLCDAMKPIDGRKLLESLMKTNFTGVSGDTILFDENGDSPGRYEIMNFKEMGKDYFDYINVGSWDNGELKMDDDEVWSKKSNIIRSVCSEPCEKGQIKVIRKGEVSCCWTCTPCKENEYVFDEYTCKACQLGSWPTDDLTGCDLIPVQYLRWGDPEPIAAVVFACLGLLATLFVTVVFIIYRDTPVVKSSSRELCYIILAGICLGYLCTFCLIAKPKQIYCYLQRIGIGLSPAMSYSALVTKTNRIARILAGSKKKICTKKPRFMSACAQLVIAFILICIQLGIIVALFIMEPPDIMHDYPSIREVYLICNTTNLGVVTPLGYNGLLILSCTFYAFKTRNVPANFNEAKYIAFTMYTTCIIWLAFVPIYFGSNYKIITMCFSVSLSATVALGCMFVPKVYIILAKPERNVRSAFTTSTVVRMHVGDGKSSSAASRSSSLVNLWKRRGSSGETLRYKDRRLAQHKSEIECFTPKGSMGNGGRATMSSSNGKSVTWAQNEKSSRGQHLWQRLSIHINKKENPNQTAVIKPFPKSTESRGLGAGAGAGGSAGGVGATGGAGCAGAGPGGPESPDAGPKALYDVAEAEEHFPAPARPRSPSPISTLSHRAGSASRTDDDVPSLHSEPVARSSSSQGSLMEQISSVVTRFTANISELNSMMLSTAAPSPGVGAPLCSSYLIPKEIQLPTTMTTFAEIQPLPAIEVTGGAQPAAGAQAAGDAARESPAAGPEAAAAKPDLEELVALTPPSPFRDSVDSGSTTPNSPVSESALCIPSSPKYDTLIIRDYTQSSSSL
Metabotropic glutamate receptor 5 (Rattus norvegicus, UniProt P31424), sequence (P31424 whole entry, the tested form may be a part): as the sequence (P31424 whole entry, looked up) above

`Cc1nc(C#Cc2cccnc2)c(C)s1` displayed an IC50 in assay [1] of 698 nM.
Regarding `Cc1nc(C#Cc2cccc(C#N)c2)cs1`, the inhibition constant (Ki) stood at 0.37 nM in assay [2] and 0.25 nM in assay [3]. For the same compound, the IC50 in assay [1] was 0.94 nM.
Take `Cc1nc(C#Cc2cccnc2)co1`: the concentration for half-maximal inhibition (IC50) in assay [1] was over 10000 nM.
Take `Cc1nc(C#Cc2cncnc2)cs1`: the IC50 in assay [1] came to 946 nM.
Same read-out and setting: as for `COc1ccccc1C#Cc1csc(C)n1`, the figure is 36.3 nM.
In the case of `C=Cc1cncc(C#Cc2csc(C)n2)c1`, the Ki in assay [2] is 1 nM; in assay [3], 0.71 nM. This compound yielded an IC50 in assay [1] of 2.01 nM.
In assay [1], `COc1ccc(C#Cc2csc(C)n2)cn1` displayed an IC50 of 426 nM.
In assay [1], `CC(=O)Nc1nc(C#Cc2cccnc2)cs1` gave an IC50 of 1920 nM.
`CC(=O)Nc1cccc(C#Cc2csc(C)n2)c1` returned an IC50 in assay [1] of 2020 nM.
On the same count and under the same terms, the same measure for `C#Cc1ncccc1C#Cc1csc(C)n1`: 192 nM.
`Cc1nc(C#Cc2cccc(C(F)(F)F)c2)cs1` came in with a half-maximal inhibitory concentration (IC50) in assay [1] of 413 nM.
Same read-out and setting: as for `Cc1nc(C#Cc2cccc(C(N)=O)c2)cs1`, the figure is 1000 nM; as for `Cc1nc(C#Cc2cccc(O)c2)cs1`, 654 nM.
For `Cc1nc(C#Cc2ccc(-c3ccc(F)cc3)nc2)cs1`, the IC50 in assay [1] is 10.2 nM.
As to `COc1cccc(C#Cc2csc(C)n2)c1`, the IC50 in assay [1] amounted to 49 nM.
On the same count and under the same terms, as for `Cc1nc(C#Cc2ccc(F)cc2)cs1`, the figure is 2970 nM; as for `Cc1nc(C#Cc2cccnc2OS(C)(=O)=O)cs1`, over 10000 nM.
`C#Cc1nc(C#Cc2cccc(F)c2)cs1` returned an IC50 in assay [1] of 2920 nM.
Regarding `Fc1cccc(C#Cc2csc(-c3cc(F)cc(F)c3)n2)c1`, in assay [1], the IC50 is over 10000 nM.
On the same count and under the same terms, the same measure for `Fc1cccc(C#Cc2csc(Br)n2)c1`: 526 nM; for `Cc1nc(/C=C/c2cccnc2)cs1`: 3090 nM.
`OCC#Cc1nc(C#Cc2cccc(F)c2)cs1` had an IC50 in assay [1] of over 10000 nM.
Compound `C=Cc1ccc(C#Cc2csc(C)n2)cn1` returned an IC50 in assay [1] of over 10000 nM.
In the case of `Cc1nc(C#Cc2cccc(OC(F)(F)F)c2)cs1`, the IC50 in assay [1] was 266 nM.
As to `Cc1nc(C#Cc2cccc(F)c2)cs1`, the IC50 in assay [1] turned out to be 23 nM.
With `Cc1nc(C#Cc2ccc(F)nc2)cs1`, in assay [1], the IC50 amounted to 833 nM.
As to `COc1ccc(-c2cncc(C#Cc3csc(C)n3)c2)cc1`, the IC50 in assay [1] worked out at 225 nM.
`Cc1nc(C#Cc2cncc(Br)c2)cs1` came in with a half-maximal inhibitory concentration (IC50) in assay [1] of 60 nM.
`Cc1nc(C#Cc2ccc3[nH]ccc3c2)cs1` gave a concentration for half-maximal inhibition (IC50) in assay [1] of over 10000 nM.
Regarding `Cc1nc(C#Cc2cnccn2)cs1`, in assay [1], the IC50 worked out at 1830 nM.
In assay [1], `Cc1nc(C#Cc2ccc3nccnc3c2)cs1` showed an IC50 of over 10000 nM.
Take `Cc1nc(C#Cc2cccnc2)c(-c2ccccc2)s1`: in assay [1], the IC50 is over 10000 nM.
The same measure, in the same setting: as for `CCc1sc(C)nc1C#Cc1cccnc1`, the figure is 1240 nM.
With `Nc1nc(C#Cc2cccc(F)c2)cs1`, in assay [1], the IC50 turned out to be 78.6 nM.
As to `Cc1nc(C#Cc2cncc(C#CCO)c2)cs1`, in assay [1], the IC50 amounted to 68.6 nM.
Turning to `C#Cc1cncc(C#Cc2csc(C)n2)c1`, the IC50 in assay [1] came to 19.2 nM.
On to `COC(=O)Nc1nc(C#Cc2cccnc2)cs1`, for which, in assay [1], the IC50 was over 10000 nM.
As to `C#Cc1ccc(C#Cc2csc(C)n2)cn1`, in assay [1], the IC50 was determined as 2950 nM.
As to `Cc1nc(C#Cc2ccc(F)cn2)cs1`, in assay [1], the half-inhibitory concentration (IC50) came out at 1090 nM.
In turn, `Cc1nc(C#Cc2cccnc2Cl)cs1` yielded an IC50 in assay [1] of 45.5 nM.
The compound `Cc1nc(C#Cc2ccsc2)cs1` showed an IC50 in assay [1] of 337 nM.
Same read-out and setting: the same measure for `Cc1nc(C(=O)Nc2cccc(F)c2)cs1`: over 10000 nM; for `Cc1nc(C#Cc2cccs2)cs1`: 475 nM.
For `Cc1nc(C#Cc2ccc(Cl)nc2)cs1`, the IC50 in assay [1] is over 10000 nM.
With `Cc1nc(C#Cc2cncc(-c3ccc(F)cc3)c2)cs1`, the IC50 in assay [1] was determined as 162 nM.
`Cc1nc(C#Cc2ccccc2F)cs1`: the IC50 in assay [1] amounted to 140 nM.
`O=C(Nc1nc(C#Cc2cccnc2)cs1)Nc1ccc(F)cc1F`: in assay [1], the IC50 is over 10000 nM.
`Cc1nc(C#Cc2cccnc2)cs1`: the result in the assay listed under Rattus norvegicus was Active.
Turning to `Cc1nc(C(=O)Nc2cccnc2)cs1`, in assay [1], the IC50 is over 10000 nM.
In assay [1], `Cc1nc(C#Cc2cccc(Cl)c2)cs1` displayed an IC50 of 129 nM.
Compound `Cc1nc(C#Cc2cnc3ccccc3c2)cs1` displayed a half-maximal inhibitory concentration (IC50) in assay [1] of over 10000 nM.
In assay [1], `Cc1nc(C#Cc2cc(F)cc(F)c2)cs1` had a half-maximal inhibitory concentration (IC50) of 25.3 nM.
Still for that read-out and setting: the same measure for `C(#Cc1csc(NCc2ccccc2)n1)c1cccnc1`: over 10000 nM.
In the case of `COc1ncccc1C#Cc1csc(C)n1`, in assay [1], the IC50 came out at 228 nM.
For the compound `Cc1nc(C#Cc2ccc(OS(C)(=O)=O)nc2)cs1`, in assay [1], the IC50 was 2340 nM.
Regarding `Cc1nc(C#Cc2cccc(F)c2)co1`, the IC50 in assay [1] was over 10000 nM.
`Nc1nc(C#Cc2cccnc2)cs1` yielded an IC50 in assay [1] of 789 nM.

The values are drawn from ChEMBL document CHEMBL1149388, “Synthesis and structure-activity relationships of 3-[(2-methyl-1,3-thiazol-4-yl)ethynyl]pyridine analogues as potent, noncompetitive metabotropic glutamate receptor subtype 5 antagonists; search for cocaine medications” (J Med Chem, 2006).
